Laboratory results published in publication PMC11734723 (Science Advances, 2025).

What was measured:
murine BMSMCs [1] = experiment: Pit assay on osteo-assay surface plates, murine BMSMC-derived osteoclasts; format: cell-based, mouse; details: ELP-004 100 nM
Outline: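 Murine BMSMC osteoclasts were grown on synthetic bone-mimetic surface plates with ±test compound (100 nM), fed every 3–5 days, and assayed on days 7, 14 and 21. Cells were removed with 10% bleach (5 min). Matrix was stained with 1% silver nitrate under UV for 20–45 min, treated with 2.5% sodium thiosulphate and dehydrated in ethanol. Average size of 10–30 pits was measured.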

endogenous SOCE = experiment: Endogenous SOCE; format: cell-based; details: read-out: IC50 of endogenous SOCE
Outline: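 Store-operated entry by Fura2 imaging. Cells were loaded with Fura2-AM (2 µM, 30 min, RT) and de-esterified 30 min. They were then exposed 10 min to thapsigargin (2 µM) plus varying test compound concentrations in nominally Ca²⁺-free Hepes buffer (pH 7.2). After a stable baseline, 1 mM Ca²⁺ was added and entry was followed as the 340/380 nm ratio.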

[2] = preclinical testing in mice; cited from earlier work
[3] = tested on: NFATc1 nuclear translocation; experiment: NFATc1 nuclear translocation; format: cell-based, mouse; details: ELP-004 100 nM
Outline: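 Murine BMSMC cultures were sampled at 24 h and on days 7, 14 and 21. Cells were fixed in 3.7% PFA (10 min, RT), antigen-retrieved in tris/urea (pH 9.5, 95°C, 10 min), permeabilised in 0.2% Tween 20 and blocked in 1% BSA plus glycine. Anti-NFATc1 (clone 7A6, 200 ng/ml) was applied overnight at 4°C, then Alexa Fluor 488 secondary (2 µg/ml, 1 h) with 7-AAD counterstain. Nuclear colocalisation was assessed by confocal microscopy.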

Human PBMCs = experiment: TRAP staining, multinucleation and cell size of human PBMC-derived osteoclasts; format: cell-based; details: ELP-004 100 nM; for effect on multinucleation: 14 days
Outline: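 Human PBMCs were grown with human mCSF (50 ng/ml) plus RANKL (100 ng/ml), or RANKL (1 ng/ml) with TNFα (2 ng/ml), ±test compound (100 nM), for 14 days. Cells were fixed with 2% PFA (30 min, RT) and stained for TRAP with ELF-97 (200 µM) in acetate/nitrite/tartrate buffer (15 min, RT). After permeabilisation, nuclei were counterstained with 7-AAD. Confocal images were scored for TRAP intensity, TRAP-positive cells and nuclei per cell.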

murine BMSMCs [4] = experiment: Basal intracellular Ca2+ during osteoclastogenesis of murine BMSMCs; format: cell-based, mouse; details: ELP-004 100 nM
Outline: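 C57Bl/6 bone marrow/spleen myeloid cells were grown in αMEM, 10% FBS, and mCSF (50 ng/ml). RANKL (1 or 100 ng/ml) was added at 24 h. After 2–3 days, TNFα (2 ng/ml), LTB4 (50 nM) and test compound (100 nM) were added as indicated, with media refreshed every 3–5 days. On days 1, 7, 14 and 21, cells were Fura2-loaded (2 µM, 30 min, RT; 30 min de-esterification) in pH 7.2 buffer. Basal Ca²⁺ was read as the 340/380 ratio.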

TRPC5 = target: T1, TRPC5 (Homo sapiens, UniProt Q9UL62); experiment: Carbachol-induced Sr2+ entry in TRPC5-overexpressing HEK293 cells; format: cell-based; details: read-out: IC50 of Cch-induced Sr2+ entry; Cch 100 nM, Sr2+ 3 mM
T1 sequence (Q9UL62 1-973): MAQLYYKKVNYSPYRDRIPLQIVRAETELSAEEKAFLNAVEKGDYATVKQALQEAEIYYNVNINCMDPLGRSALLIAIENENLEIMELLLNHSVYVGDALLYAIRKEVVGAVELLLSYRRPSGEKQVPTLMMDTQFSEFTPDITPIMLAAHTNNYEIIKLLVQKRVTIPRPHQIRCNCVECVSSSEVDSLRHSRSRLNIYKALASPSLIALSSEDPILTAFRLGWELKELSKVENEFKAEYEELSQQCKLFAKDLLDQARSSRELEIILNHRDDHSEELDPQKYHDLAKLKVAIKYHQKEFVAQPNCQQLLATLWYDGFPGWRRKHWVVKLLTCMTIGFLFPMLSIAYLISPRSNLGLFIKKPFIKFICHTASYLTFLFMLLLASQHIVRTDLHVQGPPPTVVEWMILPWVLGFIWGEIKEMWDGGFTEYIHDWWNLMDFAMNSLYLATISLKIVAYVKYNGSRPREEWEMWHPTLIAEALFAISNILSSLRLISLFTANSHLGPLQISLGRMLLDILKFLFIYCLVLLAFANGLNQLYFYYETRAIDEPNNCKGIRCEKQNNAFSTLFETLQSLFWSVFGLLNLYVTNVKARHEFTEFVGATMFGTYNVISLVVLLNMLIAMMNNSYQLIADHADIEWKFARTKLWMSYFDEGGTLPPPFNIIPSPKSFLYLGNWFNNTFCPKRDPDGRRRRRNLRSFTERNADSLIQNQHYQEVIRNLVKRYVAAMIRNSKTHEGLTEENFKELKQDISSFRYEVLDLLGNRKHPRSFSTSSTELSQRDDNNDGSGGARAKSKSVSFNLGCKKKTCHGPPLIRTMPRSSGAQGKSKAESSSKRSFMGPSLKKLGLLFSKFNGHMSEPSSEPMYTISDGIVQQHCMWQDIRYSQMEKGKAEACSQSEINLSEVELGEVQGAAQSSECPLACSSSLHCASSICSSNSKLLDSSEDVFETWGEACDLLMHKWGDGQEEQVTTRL
Outline: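 HEK293 cells were electroporated with GFP-tagged TRPC4, TRPC5 or TRPC7, plated after 24 h and cultured 48 h under selection; only high-GFP cells were analysed. Coverslip cells were loaded with Fura2 (2 µM) and treated with carbachol (100 nM) plus test compound (0 to 100 µM). Entry was measured after adding Sr²⁺ (3 mM), read as the 340/380 ratio; n = 3 to 5.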

For `CCC(=O)N(C)c1ccc(Cl)c(Cl)c1` [ELP-004], the “effect on matrix degradation” value (murine BMSMCs [1]; LTB4/RANKL) was “potent inhibition”, the “effect on pit formation (matrix degradation)” value (murine BMSMCs [1]; RANKL (100 ng/ml)) was “significant ELP-004–induced inhibition observed on day 21” and the “effect on matrix degradation” value (murine BMSMCs [1]; TNFα/RANKL) was “completely abolished”. The IC50 (endogenous SOCE) was 100 µM, the “genotoxic or off-target toxicities” value [2] was “without inducing genotoxic or extensive off-target toxicities” and the “changes in NFAT localization” value ([3]; BMSMC-derived macrophages (mCSF only)) was “No significant changes”. For the same compound, the “effect on NFAT nuclear localization” value ([3]; LTB4/RANKL) was “blocked”, the “effect on NFAT translocation” value ([3]; RANKL-induced (100 ng/ml)) was “no effect” and the “effect on NFAT nuclear localization” value ([3]; TNFα/RANKL) was “blocked”. For the same compound, the “changes in NFAT localization” value ([3]; low RANKL alone (1 ng/ml)) was “No significant changes”, the effect on multinucleation (Human PBMCs; RANKL) was “significantly inhibited” and the “effect on intensity of TRAP+ cells” value (Human PBMCs; RANKL) was “not intensity”. The “effect on number of TRAP+ cells” value (Human PBMCs; RANKL) was “inhibited the number”, the “effect on cell size” value (Human PBMCs; TNFα-induced osteoclasts) was “significantly reduced” and the effect on multinucleation (Human PBMCs; TNFα/RANKL) was “significantly inhibited”. The “effect on intensity of TRAP+ cells” value (Human PBMCs; TNFα/RANKL) was “inhibited”, the “effect on number of TRAP+ cells” value (Human PBMCs; TNFα/RANKL) was “inhibited” and the “effect on Ca2+ elevation” value (murine BMSMCs [4]; LTB4 (50 nM)/RANKL (1 ng/ml)) was “significantly attenuated”. For the same compound, the “effect on basal Ca2+ levels” value (murine BMSMCs [4]; RANKL-induced (100 ng/ml), days 1-21) was “no significant effect”, the “effect on Ca2+ elevation” value (murine BMSMCs [4]; TNFα (2 ng/ml)/RANKL (1 ng/ml)) was “significantly attenuated” and the IC50 (TRPC5) was 0.0115 µM.
